Measurements taken from ChEMBL document CHEMBL1121428, “Derivatives of 11-(1-piperazinyl)-5H-pyrrolo[2,1-c][1,4]benzodiazepine as central nervous system agents” (1980).
The source made the active and inactive calls. The calls are words filed in the database; no cut-off is given here.

Key:
Mus musculus [1] = experiment: Minimum effective dose was measured orally by antagonism of tetrabenazine-induced depression in mice(po); inact means compound is inactive.; format: functional, organism-based
Method in brief: (§1)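 Mice given tetrabenazine to induce depression; test agent given orally to look for antagonism of that depression. The value is the minimum effective dose. Each test group held 5 to 10 animals. The protocol is the same as in the group's earlier publications.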

Mus musculus [2] = experiment: Intraperitoneal dose required for antagonism of d-amphetamine lethality in grouped mice (GAL); format: functional; settings: ip
Method in brief: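 Mice housed in groups received drug intraperitoneally and were scored for protection against d-amphetamine-induced lethality. There were 5 to 10 animals per dose group. The ED50 was the dose protecting 50% of mice. 95% confidence limits came from Finney's arc-sine transformation method.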

Rattus norvegicus = experiment: Estimated oral dose depressing motor activity by 50% in rats(po); format: functional
Method in brief: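 Rats dosed orally; spontaneous motor activity recorded. The value is the estimated dose that lowers motor activity by 50%. Each test group held 5 to 10 animals. The protocol is the same as in the authors' earlier reports.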

Mus musculus [3] = experiment: Minimum effective dose was measured orally by antagonism of tetrabenazine-induced depression in mice(po); format: functional; settings: read-out: MED; method in brief: as §1
Mus musculus [4] = experiment: Oral dose required for antagonism of d-amphetamine lethality in grouped mice (GAL); format: functional
Method in brief: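 Drug was given orally to grouped mice challenged with d-amphetamine, and survival (protection from lethality) was recorded. Each test group had 5 to 10 animals. The result is an ED50 with 95% confidence limits, calculated by the arc-sine transformation method of Finney.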

CN(C)CCCN1c2ccccc2Sc2ccc(Cl)cc21 [CHLORPROMAZINE]
MED (Mus musculus [1]): inactive | ED50 (Mus musculus [2]): 0.6 mg/kg | MDD50 (Rattus norvegicus): 2.4 mg/kg

CN(C)CCCN1c2ccccc2CCc2ccccc21 [IMIPRAMINE]
minimal effective dose (Mus musculus [3]): 5 mg/kg | MDD50 (Rattus norvegicus): >50 mg/kg

CN1CCN(C2=Nc3cc(Cl)ccc3Nc3ccccc32)CC1 [CLOZAPINE]
MED (Mus musculus [1]): inactive | ED50 (Mus musculus [2]): 2.2 mg/kg | MDD50 (Rattus norvegicus): 21 mg/kg

CN1CCN(C2=Nc3ccc(Cl)cc3Cn3cccc32)CC1
MED (Mus musculus [1]): inactive | ED50 (Mus musculus [2]): 16 mg/kg | MDD50 (Rattus norvegicus): 50 mg/kg

c1ccc2c(c1)Cn1cccc1C(N1CCNCC1)=N2
minimal effective dose (Mus musculus [3]): 3.1 mg/kg | ED50 (Mus musculus [4]): 4.7 mg/kg

CN1CCN(C2=Nc3ccccc3Cn3cccc32)CC1
MED (Mus musculus [1]): inactive | ED50 (Mus musculus [2]): 1 mg/kg | MDD50 (Rattus norvegicus): 7 mg/kg

CN1CCN(C2=Nc3cc(Cl)ccc3Cn3cccc32)CC1
MED (Mus musculus [1]): inactive | ED50 (Mus musculus [2]): 4 mg/kg | MDD50 (Rattus norvegicus): 12 mg/kg
